Test results: ChEMBL document CHEMBL4017537, “Discovery of a Potent and Specific M. tuberculosis Leucyl-tRNA Synthetase Inhibitor: (S)-3-(Aminomethyl)-4-chloro-7-(2-hydroxyethoxy)benzo[c][1,2]oxaborol-1(3H)-ol (GSK656)” (J Med Chem, 2017)

Assays:
[1] = test system: Mycobacterium tuberculosis; test: Antimicrobial activity against Mycobacterium tuberculosis H37Rv infected in C57BL/6J mouse assessed as bacterial load in lungs at 3 mg/kg qd administered for 8 consecutive weeks starting from 6 weeks post infection measured 24 hrs post last dose (reference value: 6.4 +/- 0.3 log10CFU); type: functional
Summary of the method: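 C57BL/6J mice infected intratracheally with ~10² CFU M. tuberculosis H37Rv. Dosed QD, 7 days/week, for 8 weeks starting 6 weeks post-infection; killed ≥24 h after last dose. Lung homogenates plated on 7H11/10% OADC for 21 days at 37 °C. n = 3 per dose group, 7 for controls; mean (SD); ANOVA with Dunnett's test versus 14-week untreated.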

[2] = Half life in C57BL/6 mouse at 5.5 mg/kg, iv administered as single dose measured up to 24 hrs by LC-MS/MS analysis; type: ADME, organism-based; conditions: in vivo
[3] = Clearance in C57BL/6 mouse at 5.5 mg/kg, iv administered as single dose measured up to 24 hrs by LC-MS/MS analysis; type: ADME, organism-based; conditions: in vivo
[4] = Tmax in C57BL/6 mouse at 26.1 mg/kg administered as single dose via oral gavage measured up to 24 hrs by LC-MS/MS analysis; type: ADME, organism-based; conditions: in vivo
[5] = Volume of distribution at steady state in CD-1 mouse at 30 mg/kg, iv after 24 hrs by LC-MS/MS analysis; type: ADME, organism-based; conditions: in vivo, read-out: Vdss
[6] = test system: Mus musculus; test: Dose normalized AUC (0 to 24 hrs) in CD-1 mouse at 30 mg/kg administered via oral gavage by LC-MS/MS analysis; type: ADME, organism-based; conditions: in vivo

## Cl.NC[C@H]1OB(O)c2c(OCCO)ccc(Cl)c21
[1]
  Activity: 4.6 log10CFU
[2]
  half-life: 3.6 h
[3]
  clearance: 8.5 mL/min/kg

## CCOc1ccc(Br)c2c1B(O)O[C@@H]2CN
[4]
  Tmax: 2 h
[5]
  Vd: 3.2 L/kg
[6]
  AUC/dose: 1.92 µg·h/mL
